Measured values published in publication PMC4885513 (The Journal of Pharmacology and Experimental Therapeutics, 2016).
“Also recorded” adds a separate entry of the source. Like-named read-outs stand apart in the source and are kept apart here.

Columns and labels:
[1] = molecular target: α1β1γ2S receptors (Rattus norvegicus, UniProt P15431+P62813); assay: IGABA enhancement; format: cell-based; settings: for Emax: read-out: maximal IGABA enhancement (Emax); for Hill-coefficient (nH): α1β1γ2S, GABA EC3-7, Xenopus oocytes
Sequence of α1β1γ2S receptors (P15431 26-474): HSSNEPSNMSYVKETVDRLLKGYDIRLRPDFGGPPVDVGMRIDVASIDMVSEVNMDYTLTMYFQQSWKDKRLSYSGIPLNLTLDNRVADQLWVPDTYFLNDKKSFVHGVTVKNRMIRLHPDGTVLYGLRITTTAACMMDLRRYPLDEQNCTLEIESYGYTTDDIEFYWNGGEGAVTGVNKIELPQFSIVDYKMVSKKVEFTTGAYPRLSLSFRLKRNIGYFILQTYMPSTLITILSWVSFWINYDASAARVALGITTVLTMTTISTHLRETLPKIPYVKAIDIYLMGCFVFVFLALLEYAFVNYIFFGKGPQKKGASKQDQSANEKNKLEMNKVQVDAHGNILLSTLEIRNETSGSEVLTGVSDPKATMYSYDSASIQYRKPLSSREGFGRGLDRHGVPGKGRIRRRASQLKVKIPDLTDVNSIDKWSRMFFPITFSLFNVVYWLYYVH
Sequence of α1β1γ2S receptors (P62813 28-455): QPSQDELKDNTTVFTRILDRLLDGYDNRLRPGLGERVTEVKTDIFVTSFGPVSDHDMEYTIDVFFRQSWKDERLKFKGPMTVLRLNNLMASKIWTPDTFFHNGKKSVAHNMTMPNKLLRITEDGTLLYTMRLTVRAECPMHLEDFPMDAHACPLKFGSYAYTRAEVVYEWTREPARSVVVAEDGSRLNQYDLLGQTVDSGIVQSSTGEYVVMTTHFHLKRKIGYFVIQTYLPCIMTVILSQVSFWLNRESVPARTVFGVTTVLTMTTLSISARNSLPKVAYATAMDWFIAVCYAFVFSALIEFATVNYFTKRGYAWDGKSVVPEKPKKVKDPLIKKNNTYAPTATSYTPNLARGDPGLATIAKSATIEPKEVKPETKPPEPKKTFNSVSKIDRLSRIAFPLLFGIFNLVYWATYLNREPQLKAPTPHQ
Sequence of α1β1γ2S receptors (P18508 39-466 partner): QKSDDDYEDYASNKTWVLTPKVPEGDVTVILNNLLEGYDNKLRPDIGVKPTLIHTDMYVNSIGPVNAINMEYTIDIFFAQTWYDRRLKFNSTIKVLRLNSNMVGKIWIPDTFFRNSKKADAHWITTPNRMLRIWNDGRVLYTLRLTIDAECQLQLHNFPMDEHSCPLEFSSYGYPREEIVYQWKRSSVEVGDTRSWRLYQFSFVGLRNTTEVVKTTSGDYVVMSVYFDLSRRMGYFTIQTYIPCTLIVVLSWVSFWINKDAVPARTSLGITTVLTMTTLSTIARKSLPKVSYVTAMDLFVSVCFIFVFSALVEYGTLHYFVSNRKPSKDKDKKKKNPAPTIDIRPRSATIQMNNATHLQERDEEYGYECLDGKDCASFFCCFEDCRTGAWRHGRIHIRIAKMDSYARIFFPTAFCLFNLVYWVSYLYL
Method in brief: (§1)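 Rat α1, β1/β2/β3 and γ2S cRNAs (100–2000 ng/μl/subunit, about 10–50 nl) were injected into collagenase-treated stage V–VI Xenopus oocytes held at 18°C in ND96. The α:β:γ ratio was 1:1:10 for β2 and β3 and 3:1:10 for β1. Recordings used two-electrode voltage clamp at −70 mV in a HEPES bath at pH 7.4. Compound (≤500 µM, DMSO matched) was applied with per-oocyte GABA EC3–7 by fast perfusion. Oocytes above 5 µA were excluded. Enhancement = I(GABA+Comp)/IGABA − 1, Hill-fitted for EC50, Emax and nH; ≥3 oocytes, ≥2 batches.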

[2] = molecular target: α1β2γ2S receptors (Rattus norvegicus, UniProt P62813+P63138); assay: IGABA enhancement; format: cell-based; settings: for Emax: read-out: maximal IGABA enhancement (Emax); for Hill-coefficient (nH): α1β2γ2S, GABA EC3-7, Xenopus oocytes
Sequence of α1β2γ2S receptors (P63138 25-474 limits assumed): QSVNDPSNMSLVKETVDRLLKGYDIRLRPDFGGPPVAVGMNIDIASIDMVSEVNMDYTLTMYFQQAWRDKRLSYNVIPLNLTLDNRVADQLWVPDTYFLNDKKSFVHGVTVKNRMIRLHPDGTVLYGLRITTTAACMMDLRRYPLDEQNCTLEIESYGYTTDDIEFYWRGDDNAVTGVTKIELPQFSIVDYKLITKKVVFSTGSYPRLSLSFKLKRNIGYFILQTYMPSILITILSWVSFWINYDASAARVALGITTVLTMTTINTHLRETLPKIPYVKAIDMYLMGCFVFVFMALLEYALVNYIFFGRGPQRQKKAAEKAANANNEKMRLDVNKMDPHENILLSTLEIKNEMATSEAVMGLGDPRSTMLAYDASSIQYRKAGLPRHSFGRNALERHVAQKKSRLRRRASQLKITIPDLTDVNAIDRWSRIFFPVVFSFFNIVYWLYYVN
Sequence of α1β2γ2S receptors (P62813 28-455): as the sequence (P62813 28-455) above
Sequence of α1β2γ2S receptors (P18508 39-466 partner): as the sequence (P18508 39-466 partner) above
Method in brief: as §1

[3] = molecular target: T1, α1β3γ2S receptors (Rattus norvegicus, UniProt P62813+P63079); assay: IGABA enhancement; format: cell-based; settings: for Hill-coefficient (nH): GABA EC3-7, Xenopus oocytes; for Emax: read-out: maximal IGABA enhancement (Emax)
T1 sequence (P63079 26-473): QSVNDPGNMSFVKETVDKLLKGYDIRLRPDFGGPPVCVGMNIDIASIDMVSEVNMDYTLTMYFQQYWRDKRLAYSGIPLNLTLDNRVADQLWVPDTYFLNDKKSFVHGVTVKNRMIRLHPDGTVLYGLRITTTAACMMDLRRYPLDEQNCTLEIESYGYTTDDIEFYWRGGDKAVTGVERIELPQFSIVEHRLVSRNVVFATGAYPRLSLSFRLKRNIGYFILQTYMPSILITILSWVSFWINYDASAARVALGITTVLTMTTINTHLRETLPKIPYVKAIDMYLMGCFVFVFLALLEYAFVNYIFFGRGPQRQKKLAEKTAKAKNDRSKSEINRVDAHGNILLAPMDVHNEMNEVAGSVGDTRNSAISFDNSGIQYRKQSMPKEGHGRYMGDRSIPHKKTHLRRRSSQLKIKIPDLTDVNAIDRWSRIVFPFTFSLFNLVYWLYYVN
T1 sequence (P62813 28-455): as the sequence (P62813 28-455) above
T1 sequence (P18508 39-466 partner): as the sequence (P18508 39-466 partner) above
Method in brief: as §1

[4] = test system: pentylenetetrazole (PTZ)-induced seizure threshold; assay: PTZ-induced seizure threshold; format: in vivo, male C57BL/6N mice; settings: for PTZ-induced seizure threshold: 30 min before test, saline control 40.4 ± 1.4
Method in brief: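 Male C57BL/6N mice aged 3–6 months received compound i.p. 30 min before testing. Vehicle was 0.9% NaCl with 10% DMSO and 3% Tween 80. PTZ (10 mg/ml in saline, pH 7.4) was infused into the tail vein at 100 µl/min in freely moving animals until seizure onset. Threshold was the infused PTZ dose per body weight (mg/kg). ≥3 mice per point; one-way ANOVA with Bonferroni.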

[5] = test system: locomotor activity; assay: Open-field test; format: in vivo, male C57BL/6N mice; settings: for total distance covered in the open field test: 30 min before test, 10 min test, control 38.3 ± 1.5 m
[6] = molecular target: T1, α1β3γ2S receptors; settings: GABA EC3-7, Xenopus oocytes, ref Luger et al. (2015); cited from earlier work
[7] = test system: pentylenetetrazole (PTZ)-induced seizure threshold; settings: 3 mg/kg i.p., 30 min before test; ref Hintersteiner et al. (2014); cited from earlier work
[8] = test system: GABAA channels; settings: ref Khom et al., 2007; cited from earlier work

Row | SMILES | EC50 [1] [µM] | Emax [1] [%] | Hill-coefficient (nH) [1] | EC50 [2] [µM] | Emax [2] [%] | Hill-coefficient (nH) [2] | EC50 [3] [µM] | Hill-coefficient (nH) ([3]; α1β3γ2S) | PTZ-induced seizure threshold ([4]; 10 mg/kg i.p.) [mg/kg PTZ] | PTZ-induced seizure threshold ([4]; 30 mg/kg i.p.) [mg/kg PTZ] | total distance covered in the open field test ([5]; 30 mg/kg i.p.) [m] | effect on locomotor activity vs control ([5]; low doses (≤10 mg/kg) i.p.) | Emax [3] [%] | effect on locomotor activity vs control ([5]; any tested dose i.p.) | also measured
1 | CNC(=O)/C(C)=C/[C@@H]1CC[C@@H](C)[C@H]2CCC(C)=C12 [VA-MA, (E)-3-((4S,7R,7aR)-3,7-dimethyl-2,4,5,6,7,7a-hexahydro-1H-inden-4-yl)-N,2-dimethylacrylamide] | 58.1 ± 16.5 | 387 ± 56 | 1.6 ± 0.3 | 9.1 ± 1.4 | 917 ± 36 | 1.5 ± 0.1 | 12.7 ± 0.9 | 1.5 ± 0.1 | 50.4±1.4 | 63.6 ± 2.5 | 29.7 ± 2.0 | did not affect locomotor activity | – | – | effect on locomotor activity vs control ([5]; doses ≥10 mg/kg i.p.): reduced locomotion
2 | CC1=C2[C@H](/C=C(\C)C#N)CC[C@@H](C)[C@H]2CC1 [VA-CN, (E)-3-((4S,7R,7aR)-3,7-dimethyl-2,4,5,6,7,7a-hexahydro-1H-inden-4-yl)-2-methylacrylonitrile] | 73 ± 38.7 | 55 ± 14 | 1.7 ± 0.7 | 56.5 ± 13.3 | 765 ± 117 | 2.5 ± 0.7 | 42.4 ± 15.8 | 2.1 ± 0.8 | 51.1 ± 0.6 | – | 31.5±1.5 | did not affect locomotor activity | 522 ± 114 | – | –
3 | CCN(CC)C(=O)/C(C)=C/[C@@H]1CC[C@@H](C)[C@H]2CCC(C)=C12 [VA-DEA, (E)-3-((4S,7R,7aR)-3,7-dimethyl-2,4,5,6,7,7a-hexahydro-1H-inden-4-yl)-N,N-diethyl-2-methylacrylamide] | 97.2 ± 33.8 | 318 ± 84 | 1.8 ± 0.3 | 54.4 ± 11.1 | 573 ± 33 | 1.6 ± 0.3 | 80.8 ± 31.3 | 1.9 ± 0.5 | – | 48.7±1.7 | – | – | 374 ± 102 | did not reveal any significantly different behavior | –
4 | CC1=C2[C@H](/C=C(\C)C(=O)O)CC[C@@H](C)[C@H]2CC1 [VA, Valerenic acid, reference compound] | 74.4 ± 19.3 | 111 ± 16 | 1.6 ± 0.5 | 23.1 ± 4.2 | 721 ± 68 | 1.4 ± 0.2 | – | – | 49.0 ± 1.8 | 43.4 ± 1.8 | 37.6 ± 2.5 | – | – | did not differ significantly | effect on PTZ-induced seizure threshold ([4]; doses <3 mg/kg body weight i.p.): did not alter seizure threshold; total distance covered in the open field test ([5]; 1 mg/kg i.p.): 34.9 ± 1.3 m; total distance covered in the open field test ([5]; 3 mg/kg i.p.): 38.7 ± 2.1 m; total distance covered in the open field test ([5]; 10 mg/kg i.p.): 38.0 ± 1.4 m; Hill-coefficient (nH) [6]: 1.5 ± 0.3; PTZ-induced seizure threshold [7]: 47.7 ± 1.4 mg/kg PTZ; concentration directly activating GABAA channels in the absence of GABA [8]: ≥ 30 µM
5 | CC1=C2[C@H](/C=C(\C)C(N)=O)CC[C@@H](C)[C@H]2CC1 [VA-A, (E)-3-((4S,7R,7aR)-3,7-dimethyl-2,4,5,6,7,7a-hexahydro-1H-inden-4-yl)-2-methylacrylamide] | 66.6 ± 34.6 | 218 ± 78 | 1.8 ± 0.6 | 14 ± 2.2 | – | 1.4 ± 0.2 | 7.5 ± 1.8 | 1.5 ± 0.2 | 55.4 ± 0.7 | 50.6 ± 2.2 | 23.5±2.2 | – | 972 ± 69 | – | PTZ-induced seizure threshold ([4]; 3 mg/kg i.p.): 57.9 ± 1.9 mg/kg PTZ; total distance covered in the open field test ([5]; 10 mg/kg i.p.): 29.9 ± 2.6 m; effect on locomotor activity vs control ([5]; doses of 1 and 3 mg/kg i.p.): did also not affect the total distance covered; effect on locomotor activity vs control ([5]; doses ≥10 mg/kg i.p., 10 mg/kg): reduced locomotion; also recorded: reduced locomotor activity
6 | CCNC(=O)/C(C)=C/[C@@H]1CC[C@@H](C)[C@H]2CCC(C)=C12 [VA-EA, (E)-3-((4S,7R,7aR)-3,7-dimethyl-2,4,5,6,7,7a-hexahydro-1H-inden-4-yl)-N-ethyl-2-methylacrylamide] | 51.4 ± 19.8 | 458 ± 124 | 1.6 ± 0.3 | 11 ± 3.6 | 554 ± 49 | 1.6 ± 0.3 | 27.2 ± 6.7 | 1.3 ± 0.2 | – | 55.6 ± 0.4 | – | – | 677 ± 64 | did not reveal any significantly different behavior | –
7 | CC1=C2[C@H](/C=C(\C)c3nnn[nH]3)CC[C@@H](C)[C@H]2CC1 [VA-TET, 5-((E)-1-((4S,7R,7aR)-3,7-dimethyl-2,4,5,6,7,7a-hexahydro-1H-inden-4-yl)prop-1-en-2-yl)-1H-tetrazole] | 23.5 ± 10.9 | 176 ± 43 | 1.8 ± 0.6 | 34.1 ± 6.3 | – | 1.0 ± 0.1 | 6 ± 1 | 1.1 ± 0.1 | – | – | 19.2 ± 2.1 | did not affect locomotor activity | 668 ± 57 | – | increase in potency on β3-containing receptors compared with VA ([3]; EC50 ratio VA / VA-TET, α1β3γ2S): approximately threefold; PTZ-induced seizure threshold ([4]; 0.3 mg/kg i.p.): 47.3 ± 0.5 mg/kg PTZ; effect on PTZ-induced seizure threshold ([4]; doses ≥1 mg/kg i.p.): lost its anticonvulsive properties; effect on locomotor activity vs control ([5]; doses ≥10 mg/kg i.p.): reduced locomotion
8 | CC1=C2[C@H](/C=C(\C)C(=O)N(C)C)CC[C@@H](C)[C@H]2CC1 [VA-DMA, (E)-3-((4S,7R,7aR)-3,7-dimethyl-2,4,5,6,7,7a-hexahydro-1H-inden-4-yl)-N,N,2-trimethylacrylamide] | 52.5 ± 20.1 | 305 ± 67 | 1.7 ± 0.5 | 63.9 ± 23.7 | 594 ± 36 | 1.3 ± 0.2 | 48 ± 16 | 1.4 ± 0.2 | – | – | – | – | 415 ± 61 | did not reveal any significantly different behavior | effect on PTZ-induced seizure threshold vs diluent-treated controls ([4]; any tested dose i.p.): did not significantly differ
